Data taken from ChEMBL document CHEMBL6083205, “A comprehensive apoptotic assessment of niloticin in cervical cancer cells: a tirucallane-type triterpenoid from Aphanamixis polystachya (Wall.) Parker” (RSC Med Chem, 2024).

System: HeLa
Test: Antiproliferative activity against human HeLa cells assessed as inhibition of cell growth incubated for 24 hrs by MTT assay
Assay type: functional, cell-based
In short: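 Cells kept in DMEM with 10% FBS and 1% antibiotic-antimycotic at 37 °C and 5% CO2. Seeded at 8 × 10^3 cells per 100 μL and left 24 h, then exposed 24 h to 5, 10, 20, 50 or 100 μM. MTT at 0.5 mg/mL in HBSS was added for 2–4 h at 37 °C in the dark. Formazan was dissolved in DMSO, A570 was read, and IC50 was derived.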

IC50: > 100 µM
SMILES: C[C@@H](C[C@@H](O)[C@H](O)C(C)(C)O)[C@@H]1CC[C@]2(C)C3=CC[C@H]4C(C)(C)[C@H](O)CC[C@]4(C)[C@H]3CC[C@@]12C
